Measured values reported in ChEMBL document CHEMBL1156843, “3,5-Bis(benzylidene)-1-[4-2-(morpholin-4-yl)ethoxyphenylcarbonyl]-4-piperidone hydrochloride: a lead tumor-specific cytotoxin which induces apoptosis and autophagy” (Bioorg Med Chem Lett, 2010).
pIC50: −log10 of the molar value. Calls of active or inactive are those of the source. No cut-off for these calls is given here.

Tests used:
[1] = Cytotoxicity against human HPLF cells; format: cell-based
HL-60 [2] = assay: Selectivity index, ratio of CC50 for human normal cells to CC50 for human HL60 cells; format: functional
How it was run: (§1)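 Ratio of the mean CC50 over three normal human lines (HGF gingival fibroblasts, HPC pulp cells, HPLF periodontal ligament fibroblasts) to the CC50 for the given tumor line. Each CC50 is the mean of two independent determinations.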

HSC-2 [3] = assay: Selectivity index, ratio of CC50 for human normal cells to CC50 for human HSC2 cells; format: functional; how it was run: as §1
[4] = Cytotoxicity against human HPC cells; format: cell-based
[5] = Cytotoxicity against human HGF cells; format: cell-based
HSC-4 [6] = assay: Selectivity index, ratio of CC50 for human normal cells to CC50 for human HSC4 cells; format: functional; how it was run: as §1
HL-60 [7] = assay: Cytotoxicity against human HL60 cells; format: functional
How it was run: (§2)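 Each value is the mean of two independent determinations.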

HSC-4 [8] = assay: Cytotoxicity against human HSC4 cells; format: functional; how it was run: as §2
HSC-2 [9] = assay: Cytotoxicity against human HSC2 cells; format: functional; how it was run: as §2
HSC-2 [10] = assay: Induction of bell-shaped internucleosomal DNA fragmentation in human HSC2 cells at 2 to 32 uM after 7 hrs; format: functional, cell-based
HT-29 [11] = assay: Cell cycle arrest in human HT-29 cells assessed as accumulation at G1 phase at 5 uM after 48 hrs by flow cytometry; format: functional
How it was run: (§3)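 HT29 cells plated and grown 48 h to 50–60% confluency, then exposed to compound for 48 h. Cells trypsinized, PBS-washed, fixed overnight in 70% ethanol at 4 °C. Held 1 h on ice, then DNA content read by flow cytometry.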

HT-29 [12] = assay: Cell cycle arrest in human HT-29 cells assessed as accumulation at G2/M phase at 5 uM after 48 hrs by flow cytometry; format: functional; how it was run: as §3
HSC-2 [13] = assay: Induction of acidic organelles formation in human HSC2 cells at 4 to 8 uM after 6 hrs; format: functional, cell-based
How it was run: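 Acidic organelle formation scored in HSC-2 cells after 6 h exposure; reference condition was culture in Hank's balanced salt solution for 1 h.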

HL-60 [14] = assay: Induction of bell-shaped internucleosomal DNA fragmentation in human HL60 cells at 1 to 2 uM after 7 hrs; format: functional, cell-based
HT-29 [15] = assay: Cell cycle arrest in human HT-29 cells assessed as accumulation at S phase at 5 uM after 48 hrs by flow cytometry; format: functional; how it was run: as §3
HT-29 [16] = assay: Cytotoxicity against human HT-29 cells after 96 hrs by MTT assay; format: functional, cell-based; details: HT-29, 96 h
How it was run: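 HT29 cells (ATCC) kept in DMEM with 10% fetal calf serum under 5% CO2 at 37 °C. Cells detached with trypsin and seeded at 9000 cells/well, then allowed 24 h to attach. Compound added at a range of concentrations; medium-only wells served as controls. After 96 h, proliferation was estimated from MTT reduction read at 540 nm.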

HT-29 [17] = assay: Cell cycle arrest in human HT-29 cells assessed as accumulation at sub-G1 phase at 5 uM after 48 hrs by flow cytometry; format: functional; how it was run: as §3

SMILES	CC50 [1] [µM]	Selectivity Index (HL-60 [2])	Selectivity Index (HSC-2 [3])	CC50 [4] [µM]	CC50 [5] [µM]	Selectivity Index (HSC-4 [6])	CC50 (HL-60 [7]) [µM]	CC50 (HSC-4 [8]) [µM]	CC50 (HSC-2 [9]) [µM]	Activity (HSC-2 [10])	Activity (HT-29 [11]) [%]	Activity (HT-29 [12]) [%]	Activity (HSC-2 [13])	Activity (HL-60 [14])	Activity (HT-29 [15]) [%]	pIC50 (HT-29 [16])	Activity (HT-29 [17]) [%]
Cl.O=C1/C(=C/c2ccc(Cl)cc2)CN(C(=O)c2ccc(OCCN3CCCCC3)cc2)C/C1=C\c1ccc(Cl)cc1	340	>6	>3.5	> 400	> 400	>7.9											
CN(C)CCOc1ccc(C(=O)N2C/C(=C\c3ccccc3)C(=O)/C(=C/c3ccccc3)C2)cc1.Cl	8.9	8.5	2.2	13	3.6	4.1	1	2.1	3.8								
CC[N+](C)(CC)CCOc1ccc(C(=O)N2C/C(=C\c3ccccc3)C(=O)/C(=C/c3ccccc3)C2)cc1.[I-]	79	1.7	1.1	170	160	1.7	82	82	130								
CCN(CC)CCOc1ccc(C(=O)N2C/C(=C\c3ccccc3)C(=O)/C(=C/c3ccccc3)C2)cc1.Cl	6	12	2.4	12	4.2	3.7	0.61	2	3.1								
Cc1ccc(/C=C2\CN(C(=O)c3ccc(OCCN4CCCCC4)cc3)C/C(=C\c3ccc(C)cc3)C2=O)cc1.Cl	5.5	3.8	3	15	6	2.2	2.3	4.1	2.9								
Cl.O=C1/C(=C/c2ccccc2)CN(C(=O)c2ccc(OCCN3CCCCC3)cc2)C/C1=C\c1ccccc1	7.4	5.7	2.7	12	4.6	3.2	1.4	2.5	3								
CN(C)CCOc1ccc(C(=O)N2C/C(=C\c3ccc([N+](=O)[O-])cc3)C(=O)/C(=C/c3ccc([N+](=O)[O-])cc3)C2)cc1.Cl	5.9	19	6.5	5.2	7	8.5	0.31	0.71	0.93								
CN(C)CCOc1ccc(C(=O)N2C/C(=C\c3ccc(Cl)cc3)C(=O)/C(=C/c3ccc(Cl)cc3)C2)cc1.Cl	4.3	7.5	5.6	11	23	7.1	1.7	1.8	2.3								
Cl.O=C1/C(=C/c2ccc(Cl)cc2)CN(C(=O)c2ccc(OCCN3CCOCC3)cc2)C/C1=C\c1ccc(Cl)cc1	360	> 11	>5.5	> 400	400	>22	36	18	71								
CC[N+](C)(CC)CCOc1ccc(C(=O)N2C/C(=C\c3ccc(Cl)cc3)C(=O)/C(=C/c3ccc(Cl)cc3)C2)cc1.[I-]	9.4	>4.2	0.7	> 400	> 400	>1.2	64	220	> 400								
CC[N+](C)(CC)CCOc1ccc(C(=O)N2C/C(=C\c3ccc([N+](=O)[O-])cc3)C(=O)/C(=C/c3ccc([N+](=O)[O-])cc3)C2)cc1.[I-]	13	2.7	1.2	130	93	1.3	29	61	67								
CC[N+](C)(CC)CCOc1ccc(C(=O)N2C/C(=C\c3ccc(C)cc3)C(=O)/C(=C/c3ccc(C)cc3)C2)cc1.[I-]	8.3	1.5	1.4	29	34	1.4	16	17	17								
Cl.O=C1/C(=C/c2ccc([N+](=O)[O-])cc2)CN(C(=O)c2ccc(OCCN3CCOCC3)cc2)C/C1=C\c1ccc([N+](=O)[O-])cc1	9.3	28	13	8.2	12	13	0.35	0.74	0.76								
Cl.O=C1/C(=C/c2ccccc2)CN(C(=O)c2ccc(OCCN3CCOCC3)cc2)C/C1=C\c1ccccc1	30	58	29	95	83	29	1.2	2.4	2.4	inactive	50.5	11.1	Active	Active	25.2	5.43	11.4
CCN(CC)CCOc1ccc(C(=O)N2C/C(=C\c3ccc(C)cc3)C(=O)/C(=C/c3ccc(C)cc3)C2)cc1.Cl	4.6	7.3	2.6	9.3	3.6	2.5											
CCN(CC)CCOc1ccc(C(=O)N2C/C(=C\c3ccc([N+](=O)[O-])cc3)C(=O)/C(=C/c3ccc([N+](=O)[O-])cc3)C2)cc1.Cl	5.9	20	5.2	4.5	5	4.6											
CCN(CC)CCOc1ccc(C(=O)N2C/C(=C\c3ccc(Cl)cc3)C(=O)/C(=C/c3ccc(Cl)cc3)C2)cc1.Cl	> 400	>7.5	>2.1	> 400	230	>10											
Cc1ccc(/C=C2\CN(C(=O)c3ccc(OCCN4CCOCC4)cc3)C/C(=C\c3ccc(C)cc3)C2=O)cc1.Cl	12	20	15	49	10	12	1.2	2	1.6								
N[C@@H](Cc1ccc(N(CCCl)CCCl)cc1)C(=O)O	> 200	>33	>5.7	> 200	> 200	>2.5											
Cc1ccc(/C=C2\CN(C(=O)c3ccc(OCCN(C)C)cc3)C/C(=C\c3ccc(C)cc3)C2=O)cc1.Cl	3.4	7.3	4.4	7.2	7.9	3	0.85	2.1	1.4								
Cl.O=C1/C(=C/c2ccc([N+](=O)[O-])cc2)CN(C(=O)c2ccc(OCCN3CCCCC3)cc2)C/C1=C\c1ccc([N+](=O)[O-])cc1	4.9	19	6.5	3.9	8	6.2	0.29	0.9	0.86								
